Results on 20 molecules are retold here after ChEMBL document CHEMBL1681760, “Further SAR study on 11-O-substituted aporphine analogues: identification of highly potent dopamine D3 receptor ligands” (Bioorg Med Chem, 2011).

One experiment concerns the target D(3) dopamine receptor (Homo sapiens, UniProt P35462). The experiment is described as follows: Displacement of [3H]spiperone from dopamine D3 receptor expressed in human HEK293 cells by liquid scintillation counter. The format is cell-based. The essentials:
(§1)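 Stably transfected HEK293 membranes, 15 µg per tube, in duplicate. Competed against [3H]spiperone with increasing compound concentrations from 1 nM. Buffer 50 mM Tris, 4 mM MgCl2, pH 7.4; 30 °C for 50 min. Unlabelled spiperone defined nonspecific binding. Stopped by rapid GF/B filtration and washing with cold 50 mM Tris/5 mM EDTA.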

Experiment [1] addresses T1, D(2) dopamine receptor (Homo sapiens, UniProt P14416). Briefly: Displacement of [3H]spiperone from dopamine D2 receptor expressed in human HEK293 cells by liquid scintillation counter. In kind it is cell-based. The essentials:
as §1

Experiment [2] concerns the target T2, D(1A) dopamine receptor (Homo sapiens, UniProt P21728). Briefly: Displacement of [3H]SCH23390 from dopamine D1 receptor expressed in human HEK293 cells by liquid scintillation counter. In kind it is cell-based. The procedure, abridged: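 Membranes from stably transfected HEK293 cells, 15 µg per tube, in duplicate. Incubated with [3H]SCH23390 and increasing compound concentrations from 1 nM. Buffer 50 mM Tris, 4 mM MgCl2, pH 7.4; 50 min at 30 °C. Nonspecific binding with unlabelled SCH23390. Reaction started by adding membranes and stopped by GF/B filtration.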

Experiment [3] in a line: Selectivity ratio of Ki for 5-HT1A receptor to Ki for dopamine D3 receptor.
The target of experiment [4] is 5-hydroxytryptamine receptor 2A (Homo sapiens, UniProt P28223). Briefly: Displacement of [3H]Ketanserin from 5-HT2A receptor expressed in CHO cells by liquid scintillation counter. The format is cell-based. The procedure, abridged:
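Duplicate incubations of CHO membranes (15 µg per tube) with [3H]Ketanserin and a rising compound series starting at 1 nM. Run in 50 mM Tris, 4 mM MgCl2, pH 7.4, at 30 °C for 50 min. Unlabelled ketanserin gave nonspecific binding. Bound counts retained on GF/B filters after cold-buffer washing.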

In experiment [5] the target is T3, 5-hydroxytryptamine receptor 1A (Homo sapiens, UniProt P08908).
T3 sequence (P08908 whole entry): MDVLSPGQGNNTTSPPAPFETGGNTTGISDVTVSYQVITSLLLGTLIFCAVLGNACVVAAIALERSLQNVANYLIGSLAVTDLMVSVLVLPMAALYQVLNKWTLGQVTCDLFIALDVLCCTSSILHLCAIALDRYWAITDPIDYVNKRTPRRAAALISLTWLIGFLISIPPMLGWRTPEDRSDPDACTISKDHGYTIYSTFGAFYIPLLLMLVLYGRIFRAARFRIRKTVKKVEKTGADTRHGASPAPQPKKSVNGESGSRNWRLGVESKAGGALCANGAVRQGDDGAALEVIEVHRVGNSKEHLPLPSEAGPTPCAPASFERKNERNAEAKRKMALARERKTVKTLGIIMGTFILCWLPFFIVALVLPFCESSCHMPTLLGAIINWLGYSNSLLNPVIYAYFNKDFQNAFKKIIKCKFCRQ
Briefly: Displacement of [3H]8-OH-DPAT from 5-HT1A receptor expressed in CHO cells by liquid scintillation counter. The format is cell-based. The essentials: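 CHO cell membrane homogenates, 15 µg per tube, in duplicate tubes. Test compound at increasing concentrations from 1 nM with 0.7 nM [3H]8-OH-DPAT. Buffer 50 mM Tris, 4 mM MgCl2, pH 7.4. Incubated 50 min at 30 °C. Nonspecific binding defined with WAY100635. Stopped by GF/B filtration and cold Tris/EDTA wash.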

Experiment [6] can be described thus: Selectivity ratio of Ki for 5-HT2A receptor to Ki for 5-HT1A receptor.
The target of experiment [7] is T1, D(2) dopamine receptor. The experiment is described as follows: Displacement of [3H]spiperone from dopamine D2 receptor expressed in human HEK293 cells at 10 uM by liquid scintillation counter. The format is cell-based.
The target of experiment [8] is T2, D(1A) dopamine receptor. Briefly: Displacement of [3H]SCH23390 from dopamine D1 receptor expressed in human HEK293 cells at 10 uM by liquid scintillation counter. In kind it is cell-based.

5-hydroxytryptamine receptor 2A, sequence (P28223 whole entry): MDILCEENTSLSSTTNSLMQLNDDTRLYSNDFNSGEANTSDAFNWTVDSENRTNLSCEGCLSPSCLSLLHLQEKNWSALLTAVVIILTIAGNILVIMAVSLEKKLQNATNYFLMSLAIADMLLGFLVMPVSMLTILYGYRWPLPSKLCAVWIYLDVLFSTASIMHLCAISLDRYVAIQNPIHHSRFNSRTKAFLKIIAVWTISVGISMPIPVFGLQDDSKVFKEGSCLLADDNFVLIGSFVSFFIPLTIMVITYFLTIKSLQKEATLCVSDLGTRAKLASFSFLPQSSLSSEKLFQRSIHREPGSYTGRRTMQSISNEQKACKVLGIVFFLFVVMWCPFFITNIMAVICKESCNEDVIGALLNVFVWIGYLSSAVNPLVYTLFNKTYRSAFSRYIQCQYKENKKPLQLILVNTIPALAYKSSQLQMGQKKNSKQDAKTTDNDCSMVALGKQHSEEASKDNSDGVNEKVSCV
T2 sequence (P21728 whole entry): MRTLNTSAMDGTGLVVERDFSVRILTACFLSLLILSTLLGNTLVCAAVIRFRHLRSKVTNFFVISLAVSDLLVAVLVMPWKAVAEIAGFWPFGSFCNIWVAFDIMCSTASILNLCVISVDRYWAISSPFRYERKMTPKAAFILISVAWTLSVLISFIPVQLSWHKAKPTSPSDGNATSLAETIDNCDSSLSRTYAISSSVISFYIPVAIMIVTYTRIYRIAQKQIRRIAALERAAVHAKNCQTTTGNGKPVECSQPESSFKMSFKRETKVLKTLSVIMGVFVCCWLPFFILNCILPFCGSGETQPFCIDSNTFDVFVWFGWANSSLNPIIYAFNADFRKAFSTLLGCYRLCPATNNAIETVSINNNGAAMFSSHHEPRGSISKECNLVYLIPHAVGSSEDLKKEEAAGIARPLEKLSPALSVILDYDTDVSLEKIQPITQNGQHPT
T1 sequence (P14416 whole entry): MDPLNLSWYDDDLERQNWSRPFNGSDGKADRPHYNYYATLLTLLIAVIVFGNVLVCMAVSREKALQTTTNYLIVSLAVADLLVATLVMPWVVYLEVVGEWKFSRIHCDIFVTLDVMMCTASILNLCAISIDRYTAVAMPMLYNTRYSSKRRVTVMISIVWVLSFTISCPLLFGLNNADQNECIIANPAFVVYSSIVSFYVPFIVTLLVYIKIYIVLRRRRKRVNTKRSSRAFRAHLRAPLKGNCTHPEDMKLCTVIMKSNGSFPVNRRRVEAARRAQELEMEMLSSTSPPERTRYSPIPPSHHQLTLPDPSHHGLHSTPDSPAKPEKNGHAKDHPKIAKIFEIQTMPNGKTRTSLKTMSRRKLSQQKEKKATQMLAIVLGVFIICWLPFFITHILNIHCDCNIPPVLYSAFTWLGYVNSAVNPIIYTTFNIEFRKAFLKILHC
D(3) dopamine receptor, sequence (P35462 whole entry): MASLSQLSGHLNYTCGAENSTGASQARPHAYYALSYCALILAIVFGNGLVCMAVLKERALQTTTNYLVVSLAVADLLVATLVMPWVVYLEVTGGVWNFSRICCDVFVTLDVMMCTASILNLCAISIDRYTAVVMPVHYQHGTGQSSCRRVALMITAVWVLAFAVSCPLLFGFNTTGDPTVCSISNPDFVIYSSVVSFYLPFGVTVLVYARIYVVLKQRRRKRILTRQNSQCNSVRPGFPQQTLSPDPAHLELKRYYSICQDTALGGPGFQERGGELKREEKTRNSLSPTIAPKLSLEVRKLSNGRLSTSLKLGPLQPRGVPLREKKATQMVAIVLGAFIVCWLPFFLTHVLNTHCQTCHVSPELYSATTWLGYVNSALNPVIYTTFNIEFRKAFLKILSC

With `CCCN1CCc2cccc3c2[C@@H]1Cc1cccc(OCCCCN2CCN(c4ccccc4OC)CC2)c1-3`, the Ki at D(3) dopamine receptor stood at 189 nM; at D(2) dopamine receptor [1], 174 nM; at D(1A) dopamine receptor [2] it was 1170 nM.
In the case of `CCCN1CCc2cccc3c2C1Cc1cccc(OCc2cn(CCCCN4CCN(c5ccccc5OC)CC4)nn2)c1-3` (racemic), the Ratio was determined as 3.6 in [3] and 18 in experiment [6]. Moreover, the Ki in experiment [4] amounted to 174 nM; in experiment [5] it was 9.68 nM; at D(3) dopamine receptor it was 2.67 nM; at D(2) dopamine receptor [1], 661 nM; on D(1A) dopamine receptor [2], 2700 nM.
Turning to `CCCN1CCc2cccc3c2[C@H]1Cc1cccc(OCCCCN2CCN(c4ccccc4OC)CC2)c1-3`, the inhibition constant (Ki) is 23.4 nM at D(3) dopamine receptor, 141 nM on D(2) dopamine receptor [1] and 1310 nM at D(1A) dopamine receptor [2].
Consider `CCCN1CCc2cccc3c2C1Cc1cccc(OCCCCN2CCN(c4ccccc4OC)CC2)c1-3` (racemic), for which the Ki stood at 100000 nM in experiment [4]; 58 nM in [5]; 19.9 nM on D(3) dopamine receptor; 88 nM on D(2) dopamine receptor [1]; 735 nM on D(1A) dopamine receptor [2].
`CCCN1CCc2cccc3c2C1Cc1cccc(OCc2cn(CCN4CCN(c5ccccc5OC)CC4)nn2)c1-3` (racemic) gave a Ki on D(3) dopamine receptor of 44 nM. Further, the inhibition on D(2) dopamine receptor [7] was 19%; on D(1A) dopamine receptor [8], 35%.
The matching figures for `CCCN1CCc2cccc3c2C1Cc1cccc(OCc2cn(CCCN4CCN(c5ccccc5)CC4)nn2)c1-3` (racemic): 191 nM, 6% and 63%.
For `CCCN1CCc2cccc3c2[C@H]1Cc1cccc(OCCCn2cc(CCN4CCN(c5ccccc5OC)CC4)nn2)c1-3`, the results for the inhibition constant (Ki) at D(3) dopamine receptor and at D(2) dopamine receptor [1] were 7.7 nM and 770 nM, respectively. In addition, on D(1A) dopamine receptor [8], the inhibition was 54%.
In the same order, the values of `CCCN1CCc2cccc3c2[C@@H]1Cc1cccc(OCc2cn(CCCCN4CCN(c5ccccc5OC)CC4)nn2)c1-3` are 8 nM, 293 nM and 66%.
In the same order, the values of `CCCN1CCc2cccc3c2[C@@H]1Cc1cccc(OCCCn2cc(CCN4CCN(c5ccccc5OC)CC4)nn2)c1-3` are 1.82 nM, 600 nM and 68%.
In turn, `C#CCOc1cccc2c1-c1cccc3c1C(C2)N(CCC)CC3` (racemic) had an inhibition constant Ki at D(3) dopamine receptor of 2400 nM. Besides, on D(2) dopamine receptor [7], the inhibition came to 28%.
The molecule `CCCN1CCc2cccc3c2C1Cc1cccc(OCc2cn(CCCN4CCN(c5ncccn5)CC4)nn2)c1-3` (racemic) registered an inhibitory constant (Ki) on D(3) dopamine receptor of 539 nM. Also, the inhibition at D(2) dopamine receptor [7] stood at 13%; at D(1A) dopamine receptor [8], 32%.
For `CCCN1CCc2cccc3c2C1Cc1cccc(OCc2cn(CCCN4CCN(c5cccc(Cl)c5Cl)CC4)nn2)c1-3` (racemic), the Ki at D(3) dopamine receptor is 35 nM; at D(1A) dopamine receptor [2] it was 2010 nM. The molecule further came in with an inhibition at D(2) dopamine receptor [7] of 40.5%.
Turning to `CCCN1CCc2cccc3c2C1Cc1cccc(OCc2cn(CCCN4CCN(c5ccccc5OC)CC4)nn2)c1-3` (racemic), the values for the Ki at D(3) dopamine receptor and on D(2) dopamine receptor [1] were 21 nM and 1200 nM, respectively. The same molecule showed an inhibition on D(1A) dopamine receptor [8] of 67%.
As for `CCCN1CCc2cccc3c2C1Cc1cccc(OCCCn2cc(CCCN4CCN(c5ccccc5OC)CC4)nn2)c1-3` (racemic), at D(3) dopamine receptor, the inhibitory constant (Ki) is 8.16 nM. For the same molecule, the figures for the inhibition on D(2) dopamine receptor [7] and at D(1A) dopamine receptor [8] were 18% and 14%, respectively.
`CCCN1CCc2cccc3c2C1Cc1cccc(OCCCNCCCO)c1-3` (racemic): the affinity at D(3) dopamine receptor corresponds to a Ki of 4510 nM. For the same molecule, the inhibition stood at 9% on D(2) dopamine receptor [7] and 44% at D(1A) dopamine receptor [8].
Consider `CCCN1CCc2cccc3c2C1Cc1cccc(OCCCn2cc(CCN4CCN(c5ccccc5OC)CC4)nn2)c1-3` (racemic), for which the values for the Ratio in experiment [3] and in experiment [6] were 6.6 and 32, respectively. The inhibition constant Ki in [4] was determined as 245 nM; in experiment [5], 7.59 nM; at D(3) dopamine receptor, 1.14 nM; on D(2) dopamine receptor [1], 7380 nM. In addition, the inhibition on D(1A) dopamine receptor [8] worked out at 64%.
As to `CCCN1CCc2cccc3c2C1Cc1cccc(OCCCn2cc(CN4CCN(c5ccccc5OC)CC4)nn2)c1-3` (racemic), the inhibition constant Ki on D(3) dopamine receptor turned out to be 281 nM. Moreover, the inhibition came to 51% on D(2) dopamine receptor [7] and 42% on D(1A) dopamine receptor [8].
With `CCCN1CCc2cccc3c2[C@H]1Cc1cccc(OCc2cn(CCCCN4CCN(c5ccccc5OC)CC4)nn2)c1-3`, the Ki was found to be 9.18 nM on D(3) dopamine receptor, 616 nM at D(2) dopamine receptor [1] and 1600 nM at D(1A) dopamine receptor [2].
In the same order, the values of `CCCN1CCc2cccc3c2C1Cc1cccc(OCCCN(CCCN2CCN(c4ccccc4OC)CC2)S(C)(=O)=O)c1-3` (racemic) are 102 nM, 399 nM and 910 nM.
With `CCCN1CCc2cccc3c2C1Cc1cccc(OCCCn2cc(CCCCN4CCN(c5ccccc5OC)CC4)nn2)c1-3` (racemic), the Ki at D(3) dopamine receptor was determined as 8.14 nM; on D(2) dopamine receptor [1], 206 nM; on D(1A) dopamine receptor [2] it was 1900 nM.
